Reference: ChEMBL document CHEMBL1821582, “SAR analysis of innovative selective small molecule antagonists of sphingosine-1-phosphate 4 (S1P₄) receptor” (Bioorg Med Chem Lett, 2011)
Values belong to the compound of their own block, whether it stands above or below them. Activity calls are given as the source filed them. The rule behind the calls is not given here.

Columns and labels:
[1] = target: T1, Sphingosine 1-phosphate receptor 4 (Homo sapiens, UniProt O95977); assay: Antagonist activity at human S1P4 receptor expressed in EDG6-bla U2OS cells coexpressing human endothelial differentiation gene 6 linked to GAL4-VP16 assessed as beta-lactamase expression by FRET assay; format: functional, cell-based
T1 sequence (O95977 whole entry): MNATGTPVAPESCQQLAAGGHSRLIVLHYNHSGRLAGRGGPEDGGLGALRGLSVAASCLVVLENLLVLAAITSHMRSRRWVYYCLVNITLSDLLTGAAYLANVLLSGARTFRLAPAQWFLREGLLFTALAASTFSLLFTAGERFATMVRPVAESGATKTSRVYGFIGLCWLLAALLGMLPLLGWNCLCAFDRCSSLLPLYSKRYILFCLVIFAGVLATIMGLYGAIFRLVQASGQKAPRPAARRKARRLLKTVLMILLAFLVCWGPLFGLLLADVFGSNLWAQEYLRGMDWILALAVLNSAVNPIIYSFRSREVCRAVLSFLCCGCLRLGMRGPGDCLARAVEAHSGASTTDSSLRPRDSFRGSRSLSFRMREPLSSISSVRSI
How it was run: (§1)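 Human EDG6 (S1P4) Tango assay in U2OS cells: the receptor is fused via a TEV protease site to a GAL4-VP16 transcription factor, with a co-expressed beta-arrestin/TEV protease fusion. Read-out is a beta-lactamase reporter driven by a UAS response element. Compounds were tested up to 25 μM, with percentage inhibition at 25 μM; values are the mean of n = 3 determinations.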

[2] = target: T2, Sphingosine 1-phosphate receptor 4 (Homo sapiens) (UniProt O95977); assay: Antagonist activity at human S1P4 receptor expressed in EDG6-bla U2OS cells coexpressing human endothelial differentiation gene 6 linked to GAL4-VP16 assessed as beta-lactamase expression at 25 uM by FRET assay; format: functional, cell-based; how it was run: as §1
T2 sequence (whole entry): T1 sequence (O95977 whole entry)

[3] = target: T3, Sphingosine 1-phosphate receptor 1 (Homo sapiens, UniProt P21453); assay: Inhibition of S1P1 receptor at 25 uM
[4] = target: T4, Sphingosine 1-phosphate receptor 3 (Homo sapiens, UniProt Q99500); assay: Inhibition of S1P3 receptor at 25 uM
[5] = target: T5, Sphingosine 1-phosphate receptor 5 (Homo sapiens, UniProt Q9H228); assay: Inhibition of S1P5 receptor at 25 uM
[6] = target: T6, Sphingosine 1-phosphate receptor 2 (Homo sapiens, UniProt O95136); assay: Inhibition of S1P2 receptor at 25 uM
[7] = target: T3, Sphingosine 1-phosphate receptor 1; assay: Antagonist activity at S1P1 receptor; format: functional
[8] = target: T4, Sphingosine 1-phosphate receptor 3; assay: Antagonist activity at S1P3 receptor; format: functional
[9] = target: T3, Sphingosine 1-phosphate receptor 1; assay: Antagonist activity at S1P1 receptor upto 25 uM; format: functional
[10] = target: T6, Sphingosine 1-phosphate receptor 2; assay: Antagonist activity at S1P2 receptor; format: functional
[11] = target: T6, Sphingosine 1-phosphate receptor 2; assay: Inhibition of S1P2 receptor; conditions: concentration not given here
[12] = target: T5, Sphingosine 1-phosphate receptor 5; assay: Antagonist activity at S1P5 receptor; format: functional

T5 sequence (Q9H228 whole entry): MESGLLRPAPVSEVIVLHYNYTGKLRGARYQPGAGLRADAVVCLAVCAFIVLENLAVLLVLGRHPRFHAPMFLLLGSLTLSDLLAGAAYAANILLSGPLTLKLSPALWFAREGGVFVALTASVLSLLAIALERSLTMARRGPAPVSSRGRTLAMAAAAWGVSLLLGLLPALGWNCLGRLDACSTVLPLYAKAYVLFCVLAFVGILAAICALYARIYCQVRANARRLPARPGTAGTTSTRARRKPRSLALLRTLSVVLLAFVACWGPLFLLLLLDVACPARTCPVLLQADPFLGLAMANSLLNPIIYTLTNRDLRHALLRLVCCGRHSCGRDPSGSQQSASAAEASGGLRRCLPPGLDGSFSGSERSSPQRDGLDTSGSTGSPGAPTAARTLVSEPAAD
T4 sequence (Q99500 whole entry): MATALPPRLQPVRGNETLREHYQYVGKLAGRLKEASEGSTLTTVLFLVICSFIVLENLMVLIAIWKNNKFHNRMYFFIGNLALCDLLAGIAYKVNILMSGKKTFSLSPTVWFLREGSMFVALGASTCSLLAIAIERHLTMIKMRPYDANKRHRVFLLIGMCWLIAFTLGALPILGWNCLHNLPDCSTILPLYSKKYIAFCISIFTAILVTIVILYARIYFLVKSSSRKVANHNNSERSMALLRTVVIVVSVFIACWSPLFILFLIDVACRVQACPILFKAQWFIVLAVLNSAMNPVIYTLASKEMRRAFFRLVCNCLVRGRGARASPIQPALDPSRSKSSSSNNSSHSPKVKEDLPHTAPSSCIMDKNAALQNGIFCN
T6 sequence (O95136 whole entry): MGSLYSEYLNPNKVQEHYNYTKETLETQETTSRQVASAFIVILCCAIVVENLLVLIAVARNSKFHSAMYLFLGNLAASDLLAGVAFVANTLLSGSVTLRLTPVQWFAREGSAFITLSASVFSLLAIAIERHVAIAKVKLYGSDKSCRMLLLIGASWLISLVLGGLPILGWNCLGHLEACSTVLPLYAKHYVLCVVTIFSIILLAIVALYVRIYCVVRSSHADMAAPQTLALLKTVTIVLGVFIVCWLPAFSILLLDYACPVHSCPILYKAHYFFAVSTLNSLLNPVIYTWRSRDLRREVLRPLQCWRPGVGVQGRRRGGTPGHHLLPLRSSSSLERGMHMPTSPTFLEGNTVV
T3 sequence (P21453 whole entry): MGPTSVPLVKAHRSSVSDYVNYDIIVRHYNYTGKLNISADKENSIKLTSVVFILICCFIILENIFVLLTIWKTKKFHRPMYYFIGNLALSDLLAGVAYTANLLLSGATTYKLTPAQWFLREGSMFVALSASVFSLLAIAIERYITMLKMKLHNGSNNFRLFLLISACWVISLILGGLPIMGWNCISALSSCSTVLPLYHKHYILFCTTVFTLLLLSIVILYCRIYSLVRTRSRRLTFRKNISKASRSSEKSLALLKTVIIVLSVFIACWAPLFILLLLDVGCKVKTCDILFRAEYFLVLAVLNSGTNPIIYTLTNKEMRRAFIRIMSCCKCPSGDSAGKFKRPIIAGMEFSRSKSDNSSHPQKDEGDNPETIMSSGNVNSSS

Structure (SMILES): Cc1ccc(C)c(-c2cc(C)c(C(=O)Nc3c(C)cccc3C)o2)c1
- IC50 [1]: 173 nM

Structure (SMILES): Cc1ccc(C)c(-c2cccc(C(=O)Nc3c(C)cccc3C)c2)c1
- inhibition [3]: 30%
- IC50 [1]: 75 nM
- inhibition [4]: 40%
- inhibition [5]: 40%
- inhibition [6]: 25%

Structure (SMILES): Cc1ccc(C)c(-c2oc(C(=O)Nc3c(C)cccc3C)cc2C)c1
- IC50 [1]: 911 nM

Structure (SMILES): Cc1ccc(C)c(-c2cc(C(=O)Nc3c(C)cccc3C)ccc2C)c1
- IC50 [1]: 2400 nM

Structure (SMILES): Cc1ccc(C)c(-c2ccc(C(=O)Nc3c(C)cccc3C)n2C)c1
- IC50 [1]: 6300 nM

Structure (SMILES): Cc1ccc(C)c(-c2ccc(C(=O)Nc3c(C)cccc3C)s2)c1
- IC50 [1]: 59 nM
- Activity [9]: inactive
- IC50 [10]: 1100 nM
- inhibition [11]: 40%
- inhibition [4]: 35%
- inhibition [5]: 30%

Structure (SMILES): Cc1ccc(C)c(-c2cc(C(=O)Nc3c(C)cccc3C)co2)c1
- IC50 [1]: 233 nM

Structure (SMILES): Cc1ccc(C)c(-c2coc(C(=O)Nc3c(C)cccc3C)c2)c1
- IC50 [1]: 211 nM

The remaining lines, values ahead:

- Activity [2]: inactive
Structure (SMILES): Cc1cccc(C)c1NC(=O)c1cccc(-c2cc(Cl)ccc2Cl)n1

- IC50 [7]: > 20000 nM
- IC50 [8]: > 20000 nM
Structure (SMILES): Cc1cccc(C)c1NC(=O)c1ccc(-c2cc(Cl)ccc2Cl)o1

- Activity [2]: inactive
Structure (SMILES): Cc1cccc(C)c1NCc1ccc(-c2cc(Cl)ccc2Cl)o1

- Activity [2]: inactive
Structure (SMILES): CCc1cccc(C)c1NC(=O)c1nnc(-c2cc(Cl)ccc2Cl)o1

- IC50 [7]: > 20000 nM
- IC50 [8]: > 20000 nM
- IC50 [12]: > 20000 nM
Structure (SMILES): Cc1ccc(C)c(-c2ccc(C(=O)Nc3c(C)cccc3C)o2)c1
